Data on 1 molecule can be found in ChEMBL document CHEMBL3352378, “Novel carbazole inhibits phospho-STAT3 through induction of protein-tyrosine phosphatase PTPN6” (J Med Chem, 2014).

The source made the active and inactive calls. The rule behind the calls is not given here.

In the experiment the target is Signal transducer and activator of transcription 3 (Homo sapiens) (UniProt P40763). The experiment can be described thus: Inhibition of STAT3C-mediated transcription in human Hs578T cells at 1 uM after 24 hrs by luciferase reporter gene assay. The class given is cell-based. The conditions noted are these: Hs-578T. Put shortly:
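HS578T cells co-transfected with a constitutively active STAT3 (STAT3C) expression vector and the APRE-Luc reporter. Treated at 1 μM for 24 h, with JAK2 inhibitor AZD1480 for comparison. Luciferase measured; mean ± SD of triplicates.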
A general note: In a reporter assay the amount or activity of a reporter protein is the signal.

Chain of Signal transducer and activator of transcription 3 (Homo sapiens) (P40763 whole entry): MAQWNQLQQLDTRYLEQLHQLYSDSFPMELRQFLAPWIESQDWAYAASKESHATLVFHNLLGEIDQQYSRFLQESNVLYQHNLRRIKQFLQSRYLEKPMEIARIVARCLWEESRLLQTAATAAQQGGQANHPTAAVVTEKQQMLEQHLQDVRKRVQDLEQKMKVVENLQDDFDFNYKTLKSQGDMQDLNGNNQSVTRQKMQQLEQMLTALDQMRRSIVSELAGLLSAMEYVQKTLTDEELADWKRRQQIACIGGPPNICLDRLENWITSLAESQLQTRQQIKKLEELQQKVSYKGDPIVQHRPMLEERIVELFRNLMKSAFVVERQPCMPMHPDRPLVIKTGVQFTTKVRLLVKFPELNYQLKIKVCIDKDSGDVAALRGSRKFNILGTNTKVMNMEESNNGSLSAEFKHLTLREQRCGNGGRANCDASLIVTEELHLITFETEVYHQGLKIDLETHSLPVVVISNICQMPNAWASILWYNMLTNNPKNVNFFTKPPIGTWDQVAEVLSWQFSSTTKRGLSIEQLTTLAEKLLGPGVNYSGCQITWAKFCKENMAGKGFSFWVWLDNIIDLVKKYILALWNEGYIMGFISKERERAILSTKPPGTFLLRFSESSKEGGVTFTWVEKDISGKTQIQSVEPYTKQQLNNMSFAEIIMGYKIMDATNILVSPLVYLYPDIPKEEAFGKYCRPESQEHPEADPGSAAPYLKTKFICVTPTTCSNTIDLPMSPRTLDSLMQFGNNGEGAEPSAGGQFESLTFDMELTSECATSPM

As to `Cc1cc(Nc2nc(N[C@@H](C)c3ncc(F)cn3)ncc2Cl)[nH]n1`, the inhibition result is “Active”.
